Measured values published in publication PMC13322713 (Molecular imaging and biology, 2025).
Where “and” joins values, the source holds several entries; their conditions need not be identical. Equal values may be shown once.

Key:
[1] = Lipophilicity logD7.4, octanol/PBS partitioning; format: physicochemical; details: pH 7.4
integrin αvβ6 = integrin αvβ6 (Homo sapiens, UniProt P06756+P18564); assay: Competitive binding ELISA against Bt-LAP; details: ratio of ELISA IC50s
Method in brief: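 Competitive ELISAs used biotinylated LAP as ligand for integrin αvβ6 and biotinylated vitronectin for αvβ3. IC50s came from a sigmoidal fit of binding over a peptide concentration range. The ratio is αvβ3 IC50 divided by αvβ6 IC50.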

DX3puroβ6 (αvβ6 +) cells = assay: Cell binding and internalization, DX3puroβ6 cells; format: cell-based
Method in brief: (§1)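 Cells cultured at 37 °C, 5% CO2 with 10% FBS and 1% PSG: puromycin-containing DMEM for the DX3 pair, RPMI for BxPC-3. Integrin expression was checked by flow cytometry beforehand. The radiotracer was incubated 1 h with 3.75 × 10^6 cells per experiment in PBS containing calcium and magnesium, with non-fat dry milk blocking. Internalization was at 37 °C. Bound and internalized fractions are expressed as % of total radioactivity, quadruplicate, mean ± SD.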

DX3puro (αvβ6 −) cells = assay: Cell binding and internalization, DX3puro cells; format: cell-based; details: 1 h, 3.75 × 10^6 cells/experiment, mean ± SD, n = 4
Method in brief: as §1

[2] = test system: pancreatic BxPC-3 (αvβ6 +) cells; assay: Cell binding and internalization, BxPC-3 cells; format: cell-based
Method in brief: as §1

[3] = Biodistribution in BxPC-3 tumor-bearing mice; format: in vivo; details: female, athymic nude, mouse, iv, 0.175 nmol per injection, total radioactivity
Method in brief: (§2)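 Female athymic nude mice, inoculated subcutaneously with 5 × 10^6 BxPC-3 cells in RPMI/Matrigel (1/1 v/v), used at ~0.5 cm tumor diameter (approx. 3 weeks). Isoflurane-anesthetized mice received the tail-vein radiotracer in PBS at 2.2–3.3 MBq, with mass held at 0.175 nmol by adding nonmetallated compound. Tissues collected 1, 2 and 4 h p.i. (n = 4 per time point), rinsed, γ-counted, and expressed as decay-corrected %ID/g, mean ± SD.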

[4] = test system: BxPC-3 tumor-bearing mice; assay: Biodistribution in BxPC-3 tumor-bearing mice; format: in vivo
Method in brief: as §2

[5] = Whole-body radioactivity / excretion during PET/CT study; design: species or system mice; details: female, athymic nude, mouse, in vivo, iv, 0.175 nmol per injection, total radioactivity

Chain of integrin αvβ6 (P06756 31-1048): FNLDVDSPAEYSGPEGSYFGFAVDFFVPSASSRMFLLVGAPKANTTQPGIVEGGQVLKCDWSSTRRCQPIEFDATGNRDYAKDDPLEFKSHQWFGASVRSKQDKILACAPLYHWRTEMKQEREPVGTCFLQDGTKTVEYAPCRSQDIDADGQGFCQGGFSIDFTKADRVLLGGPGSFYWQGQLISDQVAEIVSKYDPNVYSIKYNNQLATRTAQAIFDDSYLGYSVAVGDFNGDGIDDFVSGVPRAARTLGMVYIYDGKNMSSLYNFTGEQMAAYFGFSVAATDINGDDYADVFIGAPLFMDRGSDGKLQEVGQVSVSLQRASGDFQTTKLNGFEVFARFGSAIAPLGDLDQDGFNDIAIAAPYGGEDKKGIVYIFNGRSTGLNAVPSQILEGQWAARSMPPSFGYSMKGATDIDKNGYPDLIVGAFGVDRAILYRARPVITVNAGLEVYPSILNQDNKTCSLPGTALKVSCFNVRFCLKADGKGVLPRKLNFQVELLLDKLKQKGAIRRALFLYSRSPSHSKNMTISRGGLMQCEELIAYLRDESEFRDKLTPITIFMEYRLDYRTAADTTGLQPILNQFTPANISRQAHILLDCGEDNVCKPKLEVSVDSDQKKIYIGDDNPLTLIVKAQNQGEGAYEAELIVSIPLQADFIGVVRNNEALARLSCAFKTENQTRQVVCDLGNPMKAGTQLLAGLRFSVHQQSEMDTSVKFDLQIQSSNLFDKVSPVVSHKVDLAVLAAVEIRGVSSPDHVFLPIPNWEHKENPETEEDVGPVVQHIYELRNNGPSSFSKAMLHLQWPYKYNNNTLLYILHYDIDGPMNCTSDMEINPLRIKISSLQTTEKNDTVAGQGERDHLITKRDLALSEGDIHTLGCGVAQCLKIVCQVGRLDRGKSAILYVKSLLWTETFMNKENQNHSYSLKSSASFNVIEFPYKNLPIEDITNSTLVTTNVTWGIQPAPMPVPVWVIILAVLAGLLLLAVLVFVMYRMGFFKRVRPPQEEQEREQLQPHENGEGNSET
Chain of integrin αvβ6 (P18564 22-788): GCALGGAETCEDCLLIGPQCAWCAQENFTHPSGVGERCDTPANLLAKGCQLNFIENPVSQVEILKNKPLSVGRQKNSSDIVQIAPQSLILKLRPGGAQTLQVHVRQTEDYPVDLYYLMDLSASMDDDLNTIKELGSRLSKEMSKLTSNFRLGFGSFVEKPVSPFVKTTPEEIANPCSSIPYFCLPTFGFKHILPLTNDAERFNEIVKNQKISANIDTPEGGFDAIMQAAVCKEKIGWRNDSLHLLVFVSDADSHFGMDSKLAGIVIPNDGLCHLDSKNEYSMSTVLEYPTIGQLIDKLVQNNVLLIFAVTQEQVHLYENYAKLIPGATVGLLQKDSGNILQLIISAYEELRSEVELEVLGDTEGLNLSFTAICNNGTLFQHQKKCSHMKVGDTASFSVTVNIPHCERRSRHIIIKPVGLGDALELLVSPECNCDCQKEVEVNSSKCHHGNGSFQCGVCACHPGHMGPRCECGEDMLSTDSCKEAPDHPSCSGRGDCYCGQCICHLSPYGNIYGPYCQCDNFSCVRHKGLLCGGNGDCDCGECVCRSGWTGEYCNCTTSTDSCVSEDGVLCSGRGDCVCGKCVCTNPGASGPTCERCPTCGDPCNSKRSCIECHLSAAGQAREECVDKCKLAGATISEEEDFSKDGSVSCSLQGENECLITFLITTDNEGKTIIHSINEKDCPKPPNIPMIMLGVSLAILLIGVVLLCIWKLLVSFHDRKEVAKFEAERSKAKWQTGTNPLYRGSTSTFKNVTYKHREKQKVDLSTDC

CC(C)C[C@H](NC(=O)[C@H](CC(=O)O)NC(=O)CNC(=O)[C@H](CCCNC(=N)N)NC(=O)[C@H](CC(C)C)NC(=O)[C@H](CC(N)=O)NC(=O)[C@@H]1CCCN1C(=O)[C@@H](NC(=O)CNC(=O)[C@H](CC(N)=O)NC(=O)CNC(=O)CCOCCOCCOCCOCCOCCOCCOCCOCCOCCOCCOCCOCCOCCOCCOCCOCCOCCOCCOCCOCCOCCOCCOCCOCCOCCOCCOCCOCCNC(=O)CN1CCN(CC(=O)O)CCN(CC(=O)O)CC1)C(C)C)C(=O)N[C@@H](CCC(N)=O)C(=O)N[C@H](C(=O)N[C@@H](CC(C)C)C(=O)NCC(=O)N[C@@H](CCC(N)=O)C(=O)N[C@@H](CCCNC(=N)N)C(=O)N[C@H](C(=O)NCC(=O)N[C@@H](CCCNC(=N)N)C(=O)N[C@H](C(=O)NCCOCCOCCOCCOCCOCCOCCOCCOCCOCCOCCOCCOCCOCCOCCOCCOCCOCCOCCOCCOCCOCCOCCOCCOCCOCCOCCOCCOCCC(N)=O)[C@@H](C)O)C(C)C)C(C)C [[^18F]AlF NOTA-5G]
logD [1]: -2.34 ± 0.08 | IC50-ratio (αvβ3 vs αvβ6) (integrin αvβ6): > 7700/1 | Ratio of cell binding DX3puroβ6 vs DX3puro (DX3puroβ6 (αvβ6 +) cells; 1 h): 33/1 | Ratio of internalization DX3puroβ6 vs DX3puro (DX3puroβ6 (αvβ6 +) cells; 1 h at 37 °C): 96/1 | Radioactivity internalized (DX3puroβ6 (αvβ6 +) cells; DX3puroβ6, 1 h at 37 °C, abstract: of bound activity): ≥ 50% | Cell binding, % of total radioactivity bound (DX3puroβ6 (αvβ6 +) cells; DX3puroβ6 αvβ6(+), 1 h, 3.75 × 10^6 cells/experiment, mean ± SD, n = 4): 66% and 66.2 ± 0.8% | Cell binding, % of total radioactivity bound (DX3puro (αvβ6 −) cells): 2% and 2.0 ± 0.2% | Radioactivity internalized ([2]; BxPC-3, 1 h at 37 °C, abstract: of bound activity): ≥ 50% | Cell binding, % of total radioactivity bound ([2]; BxPC-3 αvβ6(+), 1 h, 3.75 × 10^6 cells/experiment, mean ± SD, n = 4): 29.1 ± 3.7% | tissue uptake at 1 h ([3]; BxPC-3 tumor): 2.3 ± 0.4 %ID/g | tissue uptake at 4 h ([3]; BxPC-3 tumor): 1.8 ± 0.6 %ID/g | tissue uptake at 1 h ([3]; blood): 0.16 ± 0.03 %ID/g | tissue uptake at 4 h ([3]; blood): 0.01 ± 0.01 %ID/g | excreta dose per gram or mL at 1 h ([3]; feces): 0.7 ± 0.1 %ID/g | excreta dose per gram or mL at 4 h ([3]; feces): 5 ± 2.1 %ID/g | tissue uptake at 1 h ([3]; kidneys): 18.6 ± 6.4 %ID/g | tissue uptake at 4 h ([3]; kidneys): 12.5 ± 1.8 %ID/g | Tumor/blood ratio ([4]; 2 h p.i.): greater than 15/1 | Tumor/liver ratio ([4]; 2 h p.i.): greater than 15/1 | Tumor/pancreas ratio ([4]; 2 h p.i.): greater than 15/1 | Tumor/blood ratio ([4]; 4 h p.i.): 162/1 | Tumor/liver ratio ([4]; 4 h p.i.): 24/1 | Tumor/muscle ratio ([4]; 4 h p.i.): 6/1 | Tumor/pancreas ratio ([4]; 4 h p.i.): 18/1 | Radioactivity levels in tissues aside from kidneys and GI tract, including bone ([4]; all time points (1, 2, 4 h p.i.)): ≤ 1.6 % ID/g | dose excreted at 4 h [5]: 80%
